The subject of one assay is Enterovirus. Nature of the assay: Inhibitory activity against Enterovirus 68 using plaque reduction assay. The assay is classed as functional, organism-based. In a few lines:
(§1)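 Panel screen by plaque reduction against representative human enteroviruses and rhinoviruses. Each value is a mean of triplicate wells, with all experiments performed at least twice.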

For assay [1], the system named is Coxsackievirus. Nature of the assay: Inhibitory activity against Coxsackievirus B3 using plaque reduction assay. It counts as functional, organism-based. In a few lines:
as §1

Assay [2] has as its system Coxsackievirus. Nature of the assay: Inhibitory activity against Coxsackievirus B2 using plaque reduction assay. It counts as functional, organism-based. In a few lines: as §1
The subject of assay [3] is Coxsackievirus. As to the kind of experiment: Inhibitory activity against Coxsackievirus B6 using plaque reduction assay. It counts as functional, organism-based. An outline of the steps: as §1
The test system of assay [4] is Coxsackievirus. As to the kind of experiment: Inhibitory activity against Coxsackievirus A9 using plaque reduction assay. It counts as functional, organism-based. In a few lines:
as §1

A further assay relates to rhinovirus B14. Nature of the assay: Inhibitory activity against Human rhinovirus 14 using plaque reduction assay. It counts as functional, organism-based, Human rhinovirus sp. Conditions: Rhinovirus B. An outline of the steps:
as §1

Assay [5] concerns Coxsackievirus. Nature of the assay: Inhibitory activity against Coxsackievirus A24 using plaque reduction assay. The assay is classed as functional, organism-based. In a few lines: as §1
Assay [6] deals with Enterovirus A71. Nature of the assay: Inhibitory activity against Human enterovirus 71 strain 4643 using plaque reduction assay. The assay is classed as functional, organism-based. Conditions: Enterovirus A. In a few lines:
(§2)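 EV71 strain 4643 titrated by plaque reduction in human rhabdomyosarcoma (RD) cells. Values are means of triplicate wells, and each experiment was run at least twice.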

In a further assay the test system is Echovirus. Nature of the assay: Inhibitory activity against Echovirus 29 using plaque reduction assay. It counts as functional, organism-based. In a few lines:
as §1

Assay [7] deals with Enterovirus A71. As to the kind of experiment: Inhibitory activity against Human Enterovirus 71 (1743) B using plaque reduction assay. It counts as functional, organism-based. The following applies: Enterovirus A. In a few lines: as §1
The test system of assay [8] is Enterovirus A71. As to the kind of experiment: Inhibitory activity against Human Enterovirus 71 (2231) C using plaque reduction assay. The assay is classed as functional, organism-based. Conditions: Enterovirus A. In a few lines:
as §1

In assay [9] the test system is Enterovirus A71. As to the kind of experiment: Inhibitory activity against Human Enterovirus 71 (BrCr) A using plaque reduction assay. The assay is classed as functional, organism-based. In a few lines: as §1
Assay [10] relates to Enterovirus A71. As to the kind of experiment: Inhibitory activity against Human Enterovirus 71 (4643) C using plaque reduction assay. Conditions: Enterovirus A. It counts as functional, organism-based. An outline of the steps: as §1
The subject of assay [11] is Coxsackievirus. As to the kind of experiment: Inhibitory activity against Coxsackievirus B1 using plaque reduction assay. The assay is classed as functional, organism-based. An outline of the steps:
as §1

For assay [12], the system named is Enterovirus A71. As to the kind of experiment: Inhibitory activity against Human Enterovirus 71 (2086) C using plaque reduction assay. The assay is classed as functional, organism-based. Conditions: Enterovirus A. In a few lines:
as §1

Assay [13] concerns Coxsackievirus. Nature of the assay: Inhibitory activity against Coxsackievirus B4 using plaque reduction assay. It counts as functional, organism-based. In a few lines: as §1
Assay [14] can be described thus: Cytotoxicity against Human rhabdomyosarcoma cells using plaque reduction assay. The assay is classed as functional. An outline of the steps: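 Cytotoxicity was measured in human rhabdomyosarcoma (RD) cells. Values are means of triplicate wells from experiments done at least twice.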
Assay [15] deals with Coxsackievirus. Nature of the assay: Inhibitory activity against Coxsackievirus A16 using plaque reduction assay. The assay is classed as functional, organism-based. In a few lines:
as §1

Assay [16] has as its system Coxsackievirus. Nature of the assay: Inhibitory activity against Coxsackievirus B5 using plaque reduction assay. It counts as functional, organism-based. An outline of the steps: as §1
Assay [17] deals with Coxsackievirus. Nature of the assay: Inhibitory activity against Coxsackievirus A10 using plaque reduction assay. It counts as functional, organism-based. An outline of the steps: as §1
For another assay, the system named is rhinovirus A2. As to the kind of experiment: Inhibitory activity against Human rhinovirus 2 using plaque reduction assay. It counts as functional, organism-based, Human rhinovirus sp. The following applies: Rhinovirus A. In a few lines: as §1
The next assay deals with Enterovirus D68. As to the kind of experiment: Inhibitory activity against Human Enterovirus 68 using plaque reduction assay. Conditions: Enterovirus D.
For assay [18], the system named is Enterovirus A71. Nature of the assay: Inhibitory activity against human enterovirus 71 strain 4643 using plaque reduction assay. The assay is classed as functional, organism-based. Conditions: Enterovirus A. In a few lines: as §2
Assay [19] relates to Enterovirus A71. Nature of the assay: Inhibitory activity against human Enterovirus 71 (2086) C using plaque reduction assay. It counts as functional, organism-based. Conditions: Enterovirus A. In a few lines:
as §1

Assay [20] deals with Enterovirus A71. Nature of the assay: Inhibitory activity against human Enterovirus 71 (BrCr) A using plaque reduction assay. It counts as functional, organism-based. In a few lines:
as §1

The subject of assay [21] is Enterovirus A71. As to the kind of experiment: Inhibitory activity against human Enterovirus 71 (2231) C using plaque reduction assay. It counts as functional, organism-based. Conditions: Enterovirus A. In a few lines: as §1
Assay [22] deals with Enterovirus A71. As to the kind of experiment: Inhibitory activity against human Enterovirus 71 (4643) C using plaque reduction assay. It counts as functional, organism-based. Conditions: Enterovirus A. An outline of the steps:
as §1

For assay [23], the system named is Enterovirus A71. As to the kind of experiment: Inhibitory activity against human Enterovirus 71 (1743) B using plaque reduction assay. It counts as functional, organism-based. Conditions: Enterovirus A. In a few lines: as §1

On to `C[C@@H](CCOc1ccc(-c2ccc(Cl)cc2)cc1)CCN1CCN(c2ccncc2)C1=O`, for which the half-maximal inhibitory concentration (IC50) is over 25 µM with Enterovirus; over 25 µM in the assay on Coxsackievirus [1]; over 25 µM in the assay on Coxsackievirus [2]; over 25 µM in the assay on Coxsackievirus [3]; 0.15 µM with Coxsackievirus [4]; over 25 µM in the assay on rhinovirus B14. In addition, the 50% inhibitory concentration (IC50) is over 25 µM in the assay on Coxsackievirus [5]; 0.033 µM in the assay on Enterovirus A71 [6]; 1.47 µM in the assay with Echovirus; 0.17 µM in the assay on Enterovirus A71 [7]; 0.16 µM with Enterovirus A71 [8]; 0.32 µM with Enterovirus A71 [9]. Moreover, the IC50 in the assay with Enterovirus A71 [10] is 0.033 µM; in the assay with Coxsackievirus [11] it was over 25 µM; in the assay with Enterovirus A71 [12] it was 0.049 µM; in the assay on Coxsackievirus [13] it was 2.05 µM; in the assay on Coxsackievirus [15], over 25 µM; in the assay with Coxsackievirus [16], 2.08 µM. Besides, the concentration for half-maximal inhibition (IC50) with Coxsackievirus [17] and in the assay on rhinovirus A2 was over 25 µM throughout. The cytotoxic concentration (CC50) in assay [14] is over 25 µM.
As to `C[C@H](CCOc1ccc(-c2ccc(Cl)cc2)cc1)CCN1CCN(c2ccncc2)C1=O`, the IC50 was over 25 µM in the assay with Enterovirus D68; over 25 µM with Coxsackievirus [1]; over 25 µM in the assay with Coxsackievirus [2]; over 25 µM in the assay on Coxsackievirus [3]; 0.019 µM in the assay on Coxsackievirus [4]; over 25 µM in the assay on rhinovirus B14. Further, the half-inhibitory concentration (IC50) was over 25 µM in the assay with Coxsackievirus [5]; 0.003 µM in the assay on Enterovirus A71 [6]; 1.3 µM with Echovirus; 0.026 µM in the assay on Enterovirus A71 [7]; 0.003 µM in the assay with Enterovirus A71 [18]; 0.024 µM with Enterovirus A71 [8]. Moreover, the IC50 is 0.033 µM in the assay with Enterovirus A71 [9]; 0.003 µM in the assay on Enterovirus A71 [10]; over 25 µM with Coxsackievirus [11]; 0.008 µM in the assay on Enterovirus A71 [12]; 1.25 µM in the assay on Coxsackievirus [13]; 6.92 µM in the assay on Coxsackievirus [15]. Moreover, the half-inhibitory concentration (IC50) was 4.85 µM in the assay on Coxsackievirus [16] and over 25 µM in the assay on rhinovirus A2. In addition, the 50% cytotoxic concentration (CC50) in assay [14] was over 25 µM.
The compound `CC(C)(CCOc1ccc(-c2ccc(Cl)cc2)cc1)CCN1CCN(c2ccncc2)C1=O` displayed a concentration for half-maximal inhibition (IC50) in the assay on Enterovirus A71 [6] of 0.04 µM. In assay [14], this compound showed a CC50 of over 25 µM.
`O=C1N(CCCCCOc2ccc(-c3ccc(Cl)cc3)cc2)CCN1c1ccncc1`: the IC50 in the assay with Enterovirus is over 25 µM; with Coxsackievirus [1], over 25 µM; with Coxsackievirus [2] it was over 25 µM; with Coxsackievirus [3] it was over 25 µM; with rhinovirus B14 it was over 25 µM; in the assay with Enterovirus A71 [19], 0.043 µM. Also, the concentration for half-maximal inhibition (IC50) in the assay on Enterovirus A71 [6] is 0.054 µM; with Echovirus, 0.39 µM; in the assay with Enterovirus A71 [20], 0.13 µM; with Coxsackievirus [11] it was over 25 µM; in the assay with Coxsackievirus [13], 1.3 µM; in the assay on Enterovirus A71 [21], 0.092 µM. Moreover, the IC50 in the assay with Enterovirus A71 [22] is 0.054 µM; in the assay with Coxsackievirus [15], over 25 µM; in the assay on Coxsackievirus [17], over 25 µM; in the assay on Enterovirus A71 [23] it was 0.092 µM; in the assay on rhinovirus A2 it was over 25 µM. This compound also had a CC50 in [14] of over 25 µM.
